ChEMBL document CHEMBL1123886 (J Med Chem, 1987)
pIC50: −log10 of the molar value. The source made the active and inactive calls. The calls are words filed in the database; no cut-off is given here.

Key:
[1] = Lipophilicity (Rm).; format: physicochemical
HCT-8 = assay: Ability to inhibit the growth of human colon tumor HCT-8 cells in vitro.; format: functional, cell-based
In short: (§1)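 Cultured leukemia L1210 or human colon tumor HCT-8 cells were exposed to drug for 40 h.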

L1210 = assay: Ability to inhibit the growth of leukemia L1210 cells in vitro.; format: functional, cell-based; conditions: Mus musculus; in short: as §1
[2] = system: Lewis lung carcinoma cell line; assay: Percent increase in life span, of the drug-treated tumor-bearing animals vs nontreated tumor-bearing controls with LL (Lewis lung carcinoma model) cells.; format: functional, Mus musculus
In short: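 Groups of 6. Optimal dose is in mg/kg per day. ILSmax is the % lifespan increase over untreated tumor-bearing controls at the optimal dose; above 40% counted significant. Cures are 60-day survivors.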

[3] = system: Lewis lung carcinoma cell line; assay: Optimal dose to inhibit the LL (Lewis lung carcinoma model) cells in vivo after intraperitoneal administration.; format: functional, Mus musculus; parameters: unit: mg/kg/day
In short: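 Mice were inoculated iv with 10^6 Lewis lung carcinoma cells. OD is the optimal dose in mg/kg per day. Lifespan increase above 40% is significant, and long-term survival was scored at 60 days.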

P388/ADR [4] = assay: Percent increase in life span, of the drug-treated tumor-bearing animals vs nontreated tumor-bearing controls with P388/ADR cells.; format: functional, Mus musculus
In short: (§2)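 Groups of 6. Optimal dose is in mg/kg per day. ILSmax is the % lifespan increase over untreated tumor-bearing controls at the optimal dose; above 20% counted significant. Cures are 50-day survivors.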

P388/ADR [5] = assay: Optimal dose required to inhibit the P388/ADR cells in vivo after intraperitoneal administration.; format: functional, Mus musculus; parameters: unit: mg/kg/day
P388 [6] = assay: Optimal dose required to inhibit the P388 intraperitoneal administration.; format: functional, Mus musculus; parameters: unit: mg/kg/day
P388 [7] = assay: Percent increase in life span of the drug-treated tumor-bearing animals vs nontreated tumor-bearing controls with P388 leukemia cells.; format: functional, Mus musculus; in short: as §2
poly[d(A-T)] = assay: Binding constant for poly[d(A-T)] by ethidium bromide displacement
Mus musculus = species: Mus musculus; assay: Percent increase in life span of the drug treated tumor bearing animals vs nontreated tumor bearing controls was determined against P388/ADR cells;NA= not active; format: functional, organism-based
In short: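 Mice were inoculated ip with 10^6 P388 or ADR/P388 cells. OD is the optimal dose in mg/kg per day. ILSmax is the % lifespan increase over untreated tumor-bearing controls at the OD; above 20% is significant. Long-term survival was scored at 50 days.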

Row | SMILES | Rm [1] | pIC50 (HCT-8) | pIC50 (L1210) | ILS max [2] | OD [3] | ILS max (P388/ADR [4]) | OD (P388/ADR [5]) | OD (P388 [6]) | ILS max (P388 [7]) | Log K (poly[d(A-T)]) | ILS max (Mus musculus)
1 | CNC(=O)c1cccc2c(Nc3ccc(NC(=O)OC)cc3NC)c3cccc(C)c3nc12 | 0.5 | 5.73 | 5.92 | 84 | 30 | 35 | 30 | 20 | 99 | 7.12 | –
2 | CN(C)c1cc(NS(C)(=O)=O)ccc1Nc1c2ccccc2nc2ccccc12 | 0.41 | – | – | – | – | 41 | 100 | 166 | – | – | –
3 | CNc1cc(NC(=O)OC)ccc1Nc1c2ccc(C)cc2nc2c(OC)cccc12 | 0.61 | – | 7.96 | 107 | 65 | 57 | 45 | 45 | 128 | 7.34 | –
4 | CNc1cc(NC(=O)OC)ccc1Nc1c2ccc(Cl)cc2nc2c(OC)cccc12 | 0.54 | 5.96 | 6.18 | 133 | 65 | 73 | 100 | 100 | 177 | 6.93 | –
5 | COc1cc(NS(C)(=O)=O)ccc1Nc1c2ccccc2nc2ccccc12 [AMSACRINE] | 0.18 | – | – | – | – | – | – | – | – | – | inactive
6 | CNc1cc(NC(=O)OC)ccc1Nc1c2ccccc2nc2c(OC)cccc12 | 0.41 | 6.20 | 6.27 | 167 | 30 | 35 | 30 | 30 | 98 | 6.57 | –
7 | CNc1cc(NC(=O)OC)ccc1Nc1c2ccccc2nc2cc(OC)ccc12 | 0.45 | 6.48 | 6.77 | 85 | 45 | 89 | 65 | 45 | 108 | 6.74 | –
8 | CNc1cc(NC(=O)OC)ccc1Nc1c2ccc(F)cc2nc2c(C)cccc12 | 0.52 | 6.21 | 6.28 | 126 | 45 | 47 | 65 | 65 | 43 | 7.37 | –
9 | CNc1cc(NC(=O)OC)ccc1Nc1c2ccccc2nc2c(C)cccc12 | 0.56 | 6.72 | 7.00 | 122 | 20 | 43 | 20 | 13.3 | 114 | 6.74 | –
10 | CNc1cc(NC(=O)OC)ccc1Nc1c2ccccc2nc2c(C(N)=O)cccc12 | 0.06 | 5.44 | 5.80 | – | 65 | – | 100 | 100 | 32 | 6 | –
11 | CNc1cc(NC(=O)OC)ccc1Nc1c2ccccc2nc2c(F)cccc12 | 0.37 | 5.55 | 5.85 | 77 | 65 | 43 | 100 | 65 | 103 | 5.82 | –
12 | CNc1cc(NC(=O)OC)ccc1Nc1c2ccc(Br)cc2nc2c(OC)cccc12 | 0.55 | – | 6.44 | 31 | 100 | 20 | 65 | 65 | 98 | 6.43 | –
13 | CNc1cc(NC(=O)OC)ccc1Nc1c2ccccc2nc2cc(F)ccc12 | 0.63 | 6.38 | 6.70 | 83 | 100 | 21 | 100 | 65 | 110 | 5.77 | –
14 | CNc1cc(NC(=O)OC)ccc1Nc1c2ccccc2nc2cc(Cl)ccc12 | 0.73 | 6.26 | 6.76 | 92 | 45 | 35 | 65 | 65 | 104 | 6.13 | –
15 | CNc1cc(NC(=O)OC)ccc1Nc1c2ccccc2nc2cc([N+](=O)[O-])ccc12 | 0.4 | – | 5.30 | 49 | 65 | – | 20 | 30 | 48 | 6.58 | inactive
16 | CNc1cc(NC(=O)OC)ccc1Nc1c2ccc(Br)cc2nc2c(C)cccc12 | 0.69 | 6.64 | 6.74 | 82 | 30 | 42 | 45 | 45 | 286 | 7.52 | –
17 | CNc1cc(NC(=O)OC)ccc1Nc1c2ccc(C)cc2nc2c(C)cccc12 | 0.51 | 7.10 | 7.36 | 171 | 20 | 33 | 13.3 | 20 | 181 | 6.95 | –
18 | CNc1cc(NC(=O)OC)ccc1Nc1c2ccccc2nc2cc(I)ccc12 | 0.65 | 6.46 | 6.96 | 68 | 65 | – | 100 | 45 | 92 | 6.12 | inactive
19 | CNc1cc(NC(=O)OC)ccc1Nc1c2ccc(F)cc2nc2c(OC)cccc12 | 0.45 | 5.80 | 6.03 | 52 | 45 | – | 45 | 100 | 125 | 6.27 | inactive
20 | CNC(=O)c1cccc2c(Nc3ccc(NC(=O)OC)cc3NC)c3cccc(OC)c3nc12 | 0.45 | – | 5.76 | 47 | 65 | 31 | 45 | 65 | 92 | 6.95 | –
21 | CNc1cc(NS(C)(=O)=O)ccc1Nc1c2ccccc2nc2ccccc12 | 0.17 | – | – | – | – | – | 13.3 | – | – | – | inactive
22 | CNC(=O)c1cccc2c(Nc3ccc(NC(=O)OC)cc3NC)c3ccccc3nc12 | 0.43 | 5.56 | 6.08 | 58 | 65 | – | 65 | 65 | 60 | 6.48 | –
23 | CNc1cc(NC(=O)OC)ccc1Nc1c2ccccc2nc2cc(Br)ccc12 | 0.7 | 6.10 | 6.47 | 86 | 45 | 29 | 45 | 45 | 101 | 6.87 | –
24 | CNc1cc(NC(=O)OC)ccc1Nc1c2ccc(Cl)cc2nc2c(C)cccc12 | 0.67 | 6.48 | 6.73 | 143 | 45 | 79 | 45 | 45 | 173 | 7.52 | –
